# Assay outcomes: PubChem BioAssay, several laboratories
# Hits are enriched below; roughly 3.7% of the tested compounds scored in any of these assays.
# SR-BI HDL uptake: mouse SR-BI HDL lipid transfer inhibition. Q61009. ldlA[mSR-BI] CHO cells, DiI-HDL uptake fluorescence, 3 h. inhibition, % at 12.5 µM. 320,000 tested, 0.96% active. AID 488896;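 active means mean replicate inhibition of at least 70% and a set share of replicates each scoring 70 or more; inconclusive means meets just one of the two criteria; inactive means fails both criteria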;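 further: 0% = median of neutral control wells and 100% = median of positive control wells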
# AHR act: activators of human aryl hydrocarbon receptor; P35869; AHR-responsive luciferase reporter cells, luminescence; activation, % at 5 µM; 320,000 tested, 2.5% active; AID 2796; in the data active means activation above about 47%;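 further: 0% = vehicle wells and 100% = reference agonist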
# Target sequence (P35869 whole entry, looked up): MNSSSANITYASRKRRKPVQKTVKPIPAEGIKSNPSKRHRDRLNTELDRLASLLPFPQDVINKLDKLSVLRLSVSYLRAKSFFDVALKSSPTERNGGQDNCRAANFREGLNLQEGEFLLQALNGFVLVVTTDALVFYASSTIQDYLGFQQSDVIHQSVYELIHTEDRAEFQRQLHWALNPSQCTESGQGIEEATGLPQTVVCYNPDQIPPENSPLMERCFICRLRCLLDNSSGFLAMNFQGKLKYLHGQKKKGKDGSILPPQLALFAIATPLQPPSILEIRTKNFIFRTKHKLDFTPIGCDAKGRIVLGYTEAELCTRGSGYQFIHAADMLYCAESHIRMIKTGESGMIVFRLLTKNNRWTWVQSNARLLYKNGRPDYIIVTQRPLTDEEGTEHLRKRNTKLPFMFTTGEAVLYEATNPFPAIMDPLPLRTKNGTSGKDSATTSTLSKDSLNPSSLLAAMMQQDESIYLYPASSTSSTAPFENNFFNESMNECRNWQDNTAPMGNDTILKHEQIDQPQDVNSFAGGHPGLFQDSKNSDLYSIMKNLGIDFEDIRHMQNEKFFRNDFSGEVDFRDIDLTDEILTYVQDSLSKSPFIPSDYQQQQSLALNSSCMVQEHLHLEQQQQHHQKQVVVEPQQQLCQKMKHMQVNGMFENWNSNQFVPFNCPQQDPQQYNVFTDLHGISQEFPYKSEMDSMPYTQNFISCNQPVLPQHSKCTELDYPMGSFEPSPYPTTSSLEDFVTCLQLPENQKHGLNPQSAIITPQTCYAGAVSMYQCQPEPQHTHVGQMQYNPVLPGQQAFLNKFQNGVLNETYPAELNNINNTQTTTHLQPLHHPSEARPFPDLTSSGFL
# GASC-1 inh: inhibitors of human GASC-1 (JMJD2C) demethylase; GST-JMJD2C(1-420) H3K9me3 demethylation, DELFIA europium; Q9H3R0; inhibition, % at 2.35 µM; 330,000 tested, 0.069% active;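 active means more than half of a compound's replicate wells show inhibition beyond 50%, single wells judged on their own value; inconclusive means some, but no more than half, of replicates pass 50% inhibition; inactive means no replicate passes 50% inhibition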;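 further: signal counts dimethyl H3K9 product captured on neutravidin plate; 0% = median of DMSO wells and 100% = 0.3 times that DMSO median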
# GAA850 FXN act: frataxin GAA850 promoter activation; HEK293 lucGAA850 FXN promoter luciferase reporter, 24 h; percent of 10 µM SAHA response; activation, % at 6 µM; 360,000 tested, 0.56% active;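 active means activation above the average of all compounds screened plus 3 SD, cutoff fixed separately per campaign, cut at about 7.5% in these data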;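 further: 0% = DMSO wells and 100% = 10 µM SAHA wells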
# SR-BI DiI-HDL act: enhances SR-BI lipid uptake from DiI-HDL | AID 504775 | 320,000 tested, 0.096% active | activation, % at 12.5 µM | CHO ldlA[mSR-BI] cells, DiI-HDL uptake fluorescence, 3 h; 100 = double the neutral-control signal;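 active means mean replicate activation of at least 60% and every replicate at or above 60%; inconclusive means mean or all-replicate condition met, but not both; inactive means mean below 60% and not all replicates reaching 60%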;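 further: 0% = median plate neutral-control signal and 100% = twice that signal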
#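 Test system: SR-BI-overexpressing, LDLR-lacking CHO cells; Also added: labelled HDL, 10 µg/mL; Measured by: bottom-read cell fluorescence after medium removal, ex 550/em 595 nm; Timing: 3 h uptake period with compound, 37 °C; Buffer or medium: F12, 0.5% BSA, 25 mM HEPES; Doses: single compound concentration, delivered by pin transfer.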
# * hit, by the source's call; i = inactive; ? = inconclusive; · = no result shown.
SMILES,SR-BI HDL uptake,AHR act,GASC-1 inh,GAA850 FXN act,SR-BI DiI-HDL act
Cc1ccc(-c2cc(-c3ccco3)c3c(N)c(C(=O)NN)oc3n2)cc1,78.2*,42.5,-15.9,2.6,-78.2
O=C1CN(C(=O)CN2CCOCC2)C(c2ccccc2)c2cc(Br)ccc2N1 (configuration not stated),-0.2,57.2*,0.6,-0.4,0.2
COc1ccc(OC)c(CN2CCN(C(=O)c3ccc(C)c(S(=O)(=O)Nc4ccccc4OC)c3)CC2)c1,77.4*,·,·,-0.2,-77.4
COCCSc1ccccc1C(=O)Nc1cc([N+](=O)[O-])ccc1OC,82.9*,24.0,-4.1,1.1,-82.9
Nc1ccc(O)c2ccccc12,·,57.3*,-21.9,·,·
CC(C)c1ccc(NC(=O)Nc2cc3sccc3n2C)cc1,35.8,47.7*,-7.4,0.6,-35.8
CC(=O)NC(=S)Nc1ccc(-c2nc3ccc(C)cc3s2)cc1,29.2,-0.5,-2.5,2.2,-29.3
O=C(CSc1nc2ccccc2[nH]1)c1ccc(Cl)s1,3.6,-3.0,5.3,3.4,-3.6
COC(=O)c1c(C)[nH]c(O)c1C=Nc1ccc(Oc2ccccc2)cc1,38.1,-3.1,-17.2,-0.2,-38.1
COc1cc(OC)cc(C(=O)Nc2cccc(N3CCCC3)c2)c1,87.0*,41.3,-5.9,0.0,-87.0
COc1ccccc1CCC(=O)Nc1ccc2c(c1)CN(Cc1ccc(CO)o1)CC2,76.9*,10.1,5.3,-1.0,-76.9
Cc1cc(NC(=S)NC(=O)CC(C)C)ccc1Br,-21.8,64.0*,0.8,3.2,21.8
CCCOC(=O)c1c(NC(=O)/C=C/c2cnn(C)c2C)sc(C(=O)OCC)c1C,76.4*,1.9,-12.9,1.3,-76.4
COc1cccc2cccc(/C=N/n3cnnc3)c12,13.5,7.5,-28.8,2.4,-13.5
Cc1ccc(C(=O)NNC(=O)CCn2nnc3ccccc32)cc1,-21.4,1.5,-1.5,0.9,21.4
CC(C)[C@H](NC(=O)C1CCCC1)c1nc2ccccc2[nH]1,-7.4,1.0,-9.8,-2.8,7.4
COc1cc(-c2nc(-c3ccccc3)c(-c3cccs3)[nH]2)cc(OC)c1O,36.0,5.1,-11.1,-3.8,-36.0
C/C(=N\Nc1nc2ccccc2[nH]1)c1ccc(N2CCOCC2)cc1,1.8,76.3*,-16.2,6.3,-1.8
CN(Cc1ccccc1)S(=O)(=O)c1ccc(Cl)c(C(=O)NCCCN2CCOCC2)c1,5.9,3.4,11.4,-0.8,-5.9
CCC(=O)N(Cc1cc(=O)[nH]c2ccccc12)c1ccc(C)cc1,-7.3,11.2,-8.2,-1.4,7.3
O=C(CSc1nnc(NC(=O)c2ccccc2[N+](=O)[O-])s1)NC1CCCC1,-16.4,1.0,1.9,2.5,16.4
Cc1ccc2nc(/C(C#N)=C\c3cc(C)n(-c4cccc([N+](=O)[O-])c4)c3C)[nH]c2c1,60.6,58.5*,-0.2,1.3,-60.6
Oc1ccc(C2C(c3ccccc3)=NN=C(c3ccc(Cl)cc3)N2O)c(O)c1 (configuration not stated),46.6,47.7*,0.6,-0.5,-46.6
Cc1cccnc1NC(=O)C(C)N1C(=O)c2ccccc2C1=O (configuration not stated),0.8,65.7*,-5.4,-0.6,-0.8
O=C(COc1ccccc1)N/N=C/c1ccc([N+](=O)[O-])o1,-6.2,0.7,-1.4,1.5,6.2
SMILES,SR-BI HDL uptake,AHR act,GASC-1 inh,GAA850 FXN act,SR-BI DiI-HDL act
CC(C)Oc1ccc(C(=O)Nc2ccc(N3CCN(C(=O)c4ccco4)CC3)cc2)cc1,74.2*,-1.5,7.3,0.8,-74.2
Nc1cccc(CCc2nc3cc4ccccc4cc3[nH]2)c1,15.1,62.0*,-16.2,0.5,-15.1
O=C(Nc1ccc2c(c1)OCO2)c1csc([C@@H]2C[C@H](O)[C@@H](CO)O2)n1,·,·,·,0.2,·
C[C@@H]1CN([C@@H](C)CO)C(=O)c2cc(NC(=O)c3ccccc3)ccc2O[C@@H](C)CCCCO[C@@H]1CN(C)S(=O)(=O)c1ccc(F)cc1,·,·,·,-2.8,·
CCN(CC)C(=O)Oc1ccc(Br)cc1C(=O)Nc1ccc(F)cc1F,63.2,88.8*,14.0,-1.2,-63.3
CCC(C(=O)NC1C(=O)N2C(C(=O)O)=C(CSc3nnc(C)s3)CSC12)c1ccccc1 (configuration not stated),-74.1,-0.6,-3.5,0.3,74.1*
COc1ccc(OC)c(CN2CCN(C(=O)c3cccc(S(=O)(=O)Nc4ccc(C)cc4)c3)CC2)c1,39.6,11.5,-12.0,0.6,-39.6
CCOC(=O)N1CCN(C(=O)c2cccn3c(=O)c4cc(Cl)ccc4nc23)CC1,5.0,90.9*,9.6,-1.1,-5.0
CCOC(=O)C1=C(CP(=O)(c2ccccc2)c2ccccc2)NC(=O)NC1c1ccc(OC)cc1 (configuration not stated),-6.4,1.1,-13.0,-1.2,6.4
Cc1nc(SCc2nc3c(C)cccc3[nH]2)c2oc3ccccc3c2n1,19.5,16.2,·,4.0,-19.5
Cc1ccc(S(=O)(=O)NC(=O)Nc2c(C)cccc2C)cc1,-6.8,-3.5,-8.8,-1.0,6.8
CC(C)(O)CC[C@@H](O)[C@](C)(O)C1CC[C@@]2(O)C3=CC(=O)[C@]4(O)C[C@@H](O)[C@@H](O)C[C@]4(C)C3CC[C@]12C (some centres not stated),-14.5,-0.6,-4.1,-1.5,14.5
S=C(N/N=C/c1ccc2c(c1)OCO2)NC1CC2CCC1C2 (configuration not stated),5.0,68.5*,6.7,5.0,-5.0
CC(/C=C/c1ccccc1)=N/O,0.0,2.6,-6.5,-0.2,0.0
COc1ccc2c(c1)c(CC(=O)Nc1cccc(S(N)(=O)=O)c1)c(C)n2C(=O)c1ccc(Cl)cc1,-0.6,3.3,-4.1,2.1,0.6
O=C(O)/C=C\C(=O)NC1CCCCC1,-1.1,6.6,-10.6,-0.6,1.1
CC(C)(C)OC(=O)C[C@H]1C/C=C\C[C@H](CC(=O)N(CCO)Cc2ccccc2)C(=O)N2CCC[C@H]2COC1=O,-10.2,-1.0,17.3,-0.9,10.2
Cc1cccc(NC(=O)c2ccc(NCC3CCCO3)c([N+](=O)[O-])c2)c1 (configuration not stated),63.1,-3.1,1.2,5.7,-63.1
Cc1cc(CNC(=O)C2CCC(=O)N(Cc3ccccc3F)C2)nn1C (configuration not stated),-7.8,-1.1,-4.9,1.0,7.8
CC(=O)Nc1ccc(/C(C)=N/Nc2nc(Nc3ccccc3)nc(N3CCOCC3)n2)cc1,84.5*,8.2,9.9,2.2,-84.5
CCOC(=O)C1=C(COC(=O)C2(C)CC2(Cl)Cl)NC(=O)NC1c1ccc(OC)cc1 (configuration not stated),73.2*,-1.1,4.2,-0.4,-73.2
CC1CCN(c2ccccc2NC(=O)c2ccc(C#N)cc2F)CC1,76.6*,71.1*,-12.4,1.1,-76.6
CN(C)c1ccc(/C=N/NC(N)=S)cc1[N+](=O)[O-],2.2,2.0,i,0.8,-2.2
COc1ccc(-c2[nH]c(-c3cccc(OC)c3)nc2SCC(=O)NC2CCCC2)cc1,?,64.6*,3.7,-1.0,-72.7
CCCOc1ccc(C(=O)NC(=S)Nc2nc3ccccc3s2)cc1,19.5,82.0*,-16.5,7.0,-19.5
SMILES,SR-BI HDL uptake,AHR act,GASC-1 inh,GAA850 FXN act,SR-BI DiI-HDL act
COc1ccc(S(=O)(=O)Nc2ccc(-n3cnnn3)cc2)cc1Br,3.3,·,·,0.4,-3.3
CCCCNC1=CC(=O)C(=O)c2ccccc21,0.8,52.5*,-3.3,-0.9,-0.8
COc1ccc2c(n1)Sc1nc3ccccc3nc1N2,25.7,64.5*,4.0,3.1,-25.7
c1ccc(-c2cccs2)nc1,-26.2,-1.6,-7.9,1.5,26.2
CCOc1ccccc1NC(=O)c1cccc2c1C(=O)N(CCOC)C2,13.0,69.2*,-1.3,0.8,-13.0
CC(C)c1ccc(OCC(=O)NCCO)cc1,-58.6,25.8,2.5,2.0,58.6
